One assay has as its system A549. Description: Growth inhibitory activity was determined against A549/ATCC cancer cell line of non-small cell lung cancer. It is filed as functional, Homo sapiens. Conditions: Homo sapiens, A549. A digest of the protocol: (§1)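 NCI 60 human tumour cell line screen run at the National Cancer Institute. Cell growth and viability read with the protein stain sulforhodamine B, which binds basic amino acids of cells left attached after washing. […] MG MID is the mean GI50 calculated over all panels.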

The next assay deals with COLO 205. Description: Growth inhibitory activity was determined against COLO 205 cancer cell line colon cancer. It is filed as functional, Homo sapiens. Conditions: Homo sapiens, COLO 205. The method, boiled down: as §1
Assay [1] concerns the target T1, M-phase inducer phosphatase 1 (Homo sapiens) (UniProt P30304).
T1 sequence (whole entry): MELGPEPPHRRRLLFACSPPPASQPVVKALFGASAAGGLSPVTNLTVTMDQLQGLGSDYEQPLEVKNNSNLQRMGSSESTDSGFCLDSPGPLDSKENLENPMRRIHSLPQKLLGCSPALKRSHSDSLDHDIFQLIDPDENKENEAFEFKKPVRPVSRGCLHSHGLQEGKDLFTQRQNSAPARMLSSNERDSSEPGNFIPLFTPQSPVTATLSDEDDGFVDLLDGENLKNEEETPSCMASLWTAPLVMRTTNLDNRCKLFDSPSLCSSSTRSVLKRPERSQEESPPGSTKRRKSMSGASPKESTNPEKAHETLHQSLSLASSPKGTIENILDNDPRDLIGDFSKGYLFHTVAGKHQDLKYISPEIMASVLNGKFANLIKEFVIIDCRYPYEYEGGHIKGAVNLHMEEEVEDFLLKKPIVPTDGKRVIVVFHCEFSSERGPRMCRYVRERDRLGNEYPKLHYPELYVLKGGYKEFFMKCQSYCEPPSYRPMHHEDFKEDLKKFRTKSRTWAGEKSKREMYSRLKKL
Description: Inhibitory activity tested against cell division cycle 25A (assay using p-nitro phenyl phosphate (pNPP) as substrate).

The target of assay [2] is T1, M-phase inducer phosphatase 1 (Homo sapiens). Description: (§2) Inhibitory activity tested against cell division cycle 25A (assay using fluorescein diphosphate (FDP) as substrate). A digest of the protocol:
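Recombinant human GST-Cdc25A fusion protein, each batch calibrated so that FDP was dephosphorylated linearly over 20 min. Fluorescein diphosphate was the substrate. Reactions ran 15 min at 25 °C in the dark and were stopped with sodium orthovanadate. Fluorescein monophosphate was read at 485 nm excitation and 530 nm emission. IC50 came from at least two independent runs, each in triplicate.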

Assay [3] deals with HT-29. Description: Inhibition of colon cancer in HT-29 cancer cell lines. The format is functional. Conditions: Homo sapiens. A digest of the protocol:
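Soft agar clonogenic assay of anchorage-independent growth, using HT-29 colon and A549 lung adenocarcinoma cells. The value is the compound concentration that cut colony number to 50% of control.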

The next assay concerns HCC 2998. Description: Growth inhibitory activity was determined against HCC2998 cancer cell line colon cancer. The following applies: Homo sapiens, HCC 2998. The format is functional, Homo sapiens. A digest of the protocol:
as §1

The subject of a further assay is LOX IMVI. Description: Growth inhibitory activity was determined against LOX IMVI cancer cell line of melanoma. Conditions: Homo sapiens, LOX IMVI. The format is functional, Homo sapiens. A digest of the protocol:
as §1

The test system of assay [4] is OVCAR-3. Description: Inhibition of Ovarian cancer in OVCAR-3 cancer cell lines. The format is functional. The following applies: Homo sapiens.
A further assay deals with NCI-H23. Description: Growth inhibitory activity was determined against NCI-H23 cancer cell line of non-small cell lung cancer. It is filed as functional, Homo sapiens. Conditions: Homo sapiens, NCI-H23. The method, boiled down: as §1
Another assay relates to NCI-H522. Description: Growth inhibitory activity was determined against NCI-H522 cancer cell line of non-small cell lung cancer. The format is functional. The following applies: Homo sapiens. The method, boiled down: as §1
Assay [5] has as its system NCI/ADR-RES. Description: Inhibition of Breast cancer in NCI/ADR-RES cancer cell lines. The format is functional. The following applies: Homo sapiens.
Assay [6] concerns OVCAR-8. Description: Inhibition of Ovarian cancer in OVCAR-8 cancer cell lines. The format is functional. The following applies: Homo sapiens.
For assay [7], the system named is PC-3. Description: Inhibition of Prostate cancer in PC-3 cancer cell lines. It is filed as functional. Conditions: Homo sapiens.
Assay [8] relates to SN12C. Description: Inhibition of Renal cancer in SN12C cancer cell lines. It is filed as functional. Conditions: Homo sapiens.
The next assay deals with SF-539. Description: Growth inhibitory activity was determined against SF-539 cancer cell line of CNS cancer. It is filed as functional. Conditions: Homo sapiens. The method, boiled down: as §1
The subject of the next assay is SF-268. Description: Growth inhibitory activity was determined against SF-268 cancer cell line of CNS cancer. The format is functional. The following applies: Homo sapiens. The method, boiled down:
as §1

Assay [9] deals with SK-MEL-5. Description: Growth inhibitory activity was determined against SK-MEL-5 cancer cell line of melanoma. The format is functional, Homo sapiens. The following applies: Homo sapiens, SK-MEL-5. A digest of the protocol: as §1
Assay [10] deals with T47D. Description: Inhibition of Breast cancer in T-47D cancer cell lines. The format is functional. The following applies: Homo sapiens.
Assay [11] relates to UO-31. Description: Inhibition of Renal cancer in UO-31 cancer cell lines. The format is functional. Conditions: Homo sapiens.
The subject of another assay is U-251. Description: Growth inhibitory activity was determined against U-251 cancer cell line of CNS cancer. The following applies: Homo sapiens. The format is functional. The method, boiled down:
as §1

The subject of assay [12] is 786-0. Description: Inhibition of Renal cancer in 786-0 cancer cell lines. The format is functional. Conditions: Homo sapiens.
For assay [13], the system named is BT-549 (Homo sapiens). Description: Inhibition of Breast cancer in BT-549 cancer cell lines.
The target of assay [14] is Receptor-type tyrosine-protein phosphatase C, CD45 (Homo sapiens) (UniProt P08575). Description: Inhibitory activity tested against human CD45 receptor-type tyrosine-protein phosphatase C.
Assay [15] relates to 786-0. Description: Growth inhibitory activity was determined against 786-0 cancer cell line of Renal cancer. The format is functional. The following applies: Homo sapiens. The method, boiled down:
as §1

The target of assay [16] is T2, M-phase inducer phosphatase 1 (Homo sapiens, UniProt P30304).
T2 sequence (P30304 whole entry): T1 sequence (whole entry)
The assay is described as §2. The method, boiled down: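 Recombinant human GST-Cdc25A fusion protein, each batch calibrated so that FDP was dephosphorylated linearly over 20 min. Fluorescein diphosphate was the substrate. Reactions ran 15 min at 25 °C in the dark and were stopped with sodium orthovanadate. IC50 came from at least two independent runs, each in triplicate.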

For assay [17], the system named is HT-29. Description: Growth inhibitory activity was determined against HT-29 cancer cell line colon cancer. Conditions: Homo sapiens, HT-29. The format is functional, Homo sapiens. A digest of the protocol: as §1
For assay [18], the system named is NCI/ADR-RES. Description: Growth inhibitory activity was determined against NCI/ADR-RES cancer cell line of Breast cancer. Conditions: Homo sapiens, NCI/ADR-RES. The format is functional, Homo sapiens. A digest of the protocol: as §1
The test system of assay [19] is OVCAR-8. Description: Growth inhibitory activity was determined against OVCAR-8 cancer cell line of Ovarian cancer. It is filed as functional. The following applies: Homo sapiens. A digest of the protocol:
as §1

The test system of assay [20] is SN12C. Description: Growth inhibitory activity was determined against SN12C cancer cell line of Renal cancer. The format is functional. The following applies: Homo sapiens. A digest of the protocol: as §1
For assay [21], the system named is SK-MEL-5. Description: Growth inhibitory activity was determined against SK-MEL-5 cancer cell line of melanom. Conditions: Homo sapiens. The format is functional. The method, boiled down:
as §1

Assay [22] deals with UO-31. Description: Growth inhibitory activity was determined against UO-31 cancer cell line of Renal cancer. It is filed as functional. Conditions: Homo sapiens. The method, boiled down: as §1
The subject of assay [23] is PC-3. Description: Growth inhibitory activity was determined against PC-3 cancer cell line of Prostate cancer. It is filed as functional. Conditions: Homo sapiens. A digest of the protocol:
as §1

Assay [24] deals with T47D. Description: Growth inhibitory activity was determined against T-47D cancer cell line of Breast cancer. The format is functional, Homo sapiens. The following applies: Homo sapiens, T47D. The method, boiled down: as §1
In assay [25] the test system is OVCAR-3. Description: Growth inhibitory activity was determined against OVCAR-3 cancer cell line of Ovarian cancer. It is filed as functional. Conditions: Homo sapiens. The method, boiled down:
as §1

In assay [26] the test system is BT-549 (Homo sapiens). Description: Growth inhibitory activity was determined against BT-549 cancer cell line of Breast cancer. Conditions: Homo sapiens, BT-549.
Assay [27] in a line: Inhibitory activity against PSPTase. A digest of the protocol:
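Human GST-Cdc25A fusion protein, with each batch calibrated for linear dephosphorylation of fluorescein diphosphate over 20 min. Run 15 min at 25 °C in the dark and stopped with sodium orthovanadate. Fluorescein monophosphate read at ex 485/em 530 nm. IC50 from at least two independent determinations, each in triplicate; variation from the mean within ±20%.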

The structures appear in SMILES notation. Some results are limits rather than exact numbers.

Chain of Receptor-type tyrosine-protein phosphatase C, CD45 (Homo sapiens) (P08575 whole entry, looked up): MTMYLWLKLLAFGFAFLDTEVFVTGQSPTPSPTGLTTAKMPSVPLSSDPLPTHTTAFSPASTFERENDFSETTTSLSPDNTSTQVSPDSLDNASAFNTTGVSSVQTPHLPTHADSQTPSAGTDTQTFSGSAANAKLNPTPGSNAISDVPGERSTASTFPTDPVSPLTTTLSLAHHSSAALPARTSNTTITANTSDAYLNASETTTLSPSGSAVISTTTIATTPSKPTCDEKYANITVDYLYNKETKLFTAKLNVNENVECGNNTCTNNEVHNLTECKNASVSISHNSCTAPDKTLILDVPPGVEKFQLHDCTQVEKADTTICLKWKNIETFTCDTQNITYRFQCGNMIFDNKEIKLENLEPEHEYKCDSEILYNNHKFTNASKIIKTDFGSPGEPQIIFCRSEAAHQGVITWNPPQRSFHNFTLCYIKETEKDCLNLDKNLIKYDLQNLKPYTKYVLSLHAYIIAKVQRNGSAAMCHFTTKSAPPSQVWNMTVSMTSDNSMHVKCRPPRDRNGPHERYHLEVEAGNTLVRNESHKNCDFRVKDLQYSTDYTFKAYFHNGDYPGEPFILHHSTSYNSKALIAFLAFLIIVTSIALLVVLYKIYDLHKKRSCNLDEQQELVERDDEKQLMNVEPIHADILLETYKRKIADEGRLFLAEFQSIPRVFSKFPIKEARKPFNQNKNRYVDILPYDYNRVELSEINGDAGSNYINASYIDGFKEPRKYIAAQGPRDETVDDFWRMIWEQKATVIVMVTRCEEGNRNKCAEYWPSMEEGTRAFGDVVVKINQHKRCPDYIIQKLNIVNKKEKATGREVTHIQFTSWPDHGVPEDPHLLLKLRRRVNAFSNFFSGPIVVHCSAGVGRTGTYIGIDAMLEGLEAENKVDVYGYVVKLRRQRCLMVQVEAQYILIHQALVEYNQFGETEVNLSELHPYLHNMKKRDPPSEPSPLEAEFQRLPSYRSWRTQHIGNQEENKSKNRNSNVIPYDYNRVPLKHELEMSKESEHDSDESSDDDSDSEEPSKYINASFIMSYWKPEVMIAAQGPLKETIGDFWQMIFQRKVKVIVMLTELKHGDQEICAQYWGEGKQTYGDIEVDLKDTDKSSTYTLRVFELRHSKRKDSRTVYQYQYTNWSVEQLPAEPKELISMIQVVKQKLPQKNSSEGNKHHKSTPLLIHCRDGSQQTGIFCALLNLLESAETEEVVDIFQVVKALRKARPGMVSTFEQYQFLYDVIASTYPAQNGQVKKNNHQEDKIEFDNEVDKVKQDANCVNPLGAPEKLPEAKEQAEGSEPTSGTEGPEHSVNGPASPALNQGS

A word on the GI50: it is the concentration that inhibits growth by half. The low end stands for more potent growth inhibition, the high end for less potent growth inhibition. For orientation: IC50 means the concentration at which inhibition is half-maximal. Low readings indicate greater potency, high ones weaker potency. Consider `C/C(=C\CCCC#N)[C@H]1CC[C@]2(C)[C@@H]([C@H](C)CCCC(C)C)CC[C@H]2[C@@H]1CC(=O)O`, for which the 50% growth inhibitory concentration (GI50) with A549 turned out to be 7.33 µM; in the assay on COLO 205, 5.92 µM; in the assay with HT-29 [3] it was 6.49 µM; in the assay on HCC 2998 it was 4.31 µM; with LOX IMVI, 5.91 µM; in the assay with OVCAR-3 [4], 6.77 µM. Further, the concentration for 50% growth inhibition (GI50) in the assay on NCI-H23 was determined as 7.4 µM; in the assay on NCI-H522 it was 17.3 µM; with NCI/ADR-RES [5], 6.44 µM; in the assay on OVCAR-8 [6], 5.53 µM; with PC-3 [7] it was 6.34 µM; in the assay on SN12C [8] it was 7.73 µM. Also, the GI50 in the assay on SF-539 was 10.5 µM; with SF-268, 16.6 µM; in the assay on SK-MEL-5 [9], 8.83 µM; with T47D [10], 8.22 µM; with UO-31 [11], 9.55 µM; in the assay on U-251, 5.53 µM. The concentration for 50% growth inhibition (GI50) in the assay on 786-0 [12] came out at 8.69 µM; with BT-549 (Homo sapiens) [13] it was 5.75 µM. In addition, the results for the half-inhibitory concentration (IC50) in [1], in assay [2] and in [14] were 9.3 µM, 2.5 µM and 13.2 µM, respectively.
Turning to `CC(C)CCC[C@@H](C)[C@H]1CC[C@H]2[C@H](CC(=O)O)[C@@H]([C@@]3(C)CCCCC3=O)CC[C@]12C`, the GI50 with 786-0 [15] was 18.5 µM; with A549, 10.8 µM; with COLO 205, > 25 µM; in the assay with HT-29 [17], 15.7 µM; in the assay with HCC 2998 it was 18.8 µM; in the assay with LOX IMVI, 16.7 µM. The GI50 with NCI-H23 is 19 µM; in the assay on NCI-H522 it was > 25 µM; with NCI/ADR-RES [18] it was 14.6 µM; in the assay with OVCAR-8 [19], 13.5 µM; with SN12C [20], 13.4 µM; in the assay on SF-539 it was > 25 µM. Also, the concentration for 50% growth inhibition (GI50) is > 25 µM in the assay on SF-268; > 25 µM in the assay with SK-MEL-5 [21]; > 25 µM with UO-31 [22]; 14 µM in the assay with U-251; 16 µM in the assay on PC-3 [23]; 16.9 µM with T47D [24]. Also, the figures for the 50% growth inhibitory concentration (GI50) in the assay on OVCAR-3 [25] and in the assay with BT-549 (Homo sapiens) [26] were > 25 µM and 13 µM, respectively. In [16], 5.9 µM corresponded to half-maximal inhibition (IC50).
`C=C1[C@@H](O)[C@@H]2O[C@]3(CC[C@H](/C=C/[C@@H](C)[C@@H]4CC(C)=C[C@@]5(O[C@H](C[C@@](C)(O)C(=O)O)CC[C@H]5O)O4)O3)CC[C@H]2O[C@@H]1[C@@H](O)C[C@H](C)[C@H]1O[C@@]2(CCCCO2)CC[C@H]1C` [OKADAIC ACID]: 0.049 µM corresponded to half-maximal inhibition in [27] (IC50).

The values above are taken from ChEMBL document CHEMBL1134845, “Syntheses and biological activities of a novel group of steroidal derived inhibitors for human Cdc25A protein phosphatase” (J Med Chem, 2001).
